Among the data in ChEMBL document CHEMBL1949646, “Design, synthesis, in vitro antimicrobial and anticancer activity of novel methylenebis-isoxazolo[4,5-b]azepines derivatives” (Eur J Med Chem, 2012) are IC50 and MIC values, retold here.

One assay has as its system HEK293. Put plainly: Cytotoxicity against human HEK293 cells after 48 hrs by MTT assay. Format: cell-based. The settings on record: HEK293, 48 h. The essentials: (§1)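 Cells kept in a humidified 5% CO2 incubator. Compounds diluted in culture medium and added to wells alongside a vehicle control. After MTT, supernatant removed, formazan dissolved in DMSO, and absorbance read at 540 nm. Percentage growth inhibition calculated. At least three independent assays.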
For orientation: Tetrazolium assays rely on reduction of a dye to a coloured formazan, in cell work by metabolically active cells.

A further assay relates to Aspergillus flavus. Put plainly: Antifungal activity against Aspergillus flavus after 5 days by agar diffusion method. Format: functional. The settings on record: 120 h. On the technique in general: Agar diffusion results depend on both activity and mobility in agar.
Another assay concerns MDA-MB-231. Put plainly: Cytotoxicity against human estrogen receptor-negative MDA-MB-231 cells after 48 hrs by MTT assay. Type of assay: functional, cell-based. As to conditions: MDA-MB-231, 48 h. The procedure, abridged: as §1
The subject of the next assay is Pseudomonas aeruginosa. Put plainly: Antibacterial activity against Pseudomonas aeruginosa after 24 to 28 hrs by agar diffusion method. Format: functional.
In a further assay the test system is Bacillus subtilis. Put plainly: Antibacterial activity against Bacillus subtilis after 24 to 28 hrs by agar diffusion method. Type of assay: functional.
For the next assay, the system named is Escherichia coli. Put plainly: Antibacterial activity against Escherichia coli after 24 to 28 hrs by agar diffusion method. Type of assay: functional.
Another assay relates to Lactococcus lactis. Put plainly: Antibacterial activity against Streptococcus lactis after 24 to 28 hrs by agar diffusion method. Type of assay: functional.
The next assay concerns MCF7. Put plainly: Cytotoxicity against human estrogen receptor-positive MCF7 cells after 48 hrs by MTT assay. Type of assay: functional, cell-based. The settings on record: MCF7, 48 h. The procedure, abridged: as §1
The next assay has as its system Trichoderma viride. Put plainly: Antifungal activity against Trichoderma viride after 5 days by agar diffusion method. Format: functional. The settings on record: 120 h.

SMILES strings stand for the structures. In brackets after ≈: the same amount, converted by molar mass.

The IC50 is the concentration needed to halve the response being measured. By MIC is commonly meant the least concentration at which growth counts as inhibited. The low end stands for a more susceptible organism, the high end for a less susceptible organism. Take `Cc1noc2c1N=C(c1cccs1)CC(c1cc(Cc3ccc(O)c(C4CC(c5cccs5)=Nc5c(C)noc5C4)c3)ccc1O)C2` (stereo not given): the IC50 in the assay on HEK293 was 10.3 µM; in the assay with MDA-MB-231, 18.2 µM; with MCF7, 10.2 µM. For the same compound, the MIC with Aspergillus flavus was found to be 15 µg/mL (≈ 22.7 µM); in the assay with Pseudomonas aeruginosa it was 12 µg/mL (≈ 18.2 µM); in the assay with Bacillus subtilis it was 19 µg/mL (≈ 28.8 µM); in the assay on Escherichia coli it was 14 µg/mL (≈ 21.2 µM); in the assay with Lactococcus lactis, 20 µg/mL (≈ 30.3 µM); in the assay with Trichoderma viride, 14 µg/mL (≈ 21.2 µM).
`Cc1noc2c1N=C(c1ccc([N+](=O)[O-])cc1)CC(c1cc(Cc3ccc(O)c(C4CC(c5ccc([N+](=O)[O-])cc5)=Nc5c(C)noc5C4)c3)ccc1O)C2` (stereo not given): the IC50 in the assay with HEK293 worked out at 55.6 µM; with MDA-MB-231 it was 53.4 µM; in the assay with MCF7, 36.3 µM. The MIC came to 30 µg/mL (≈ 40.6 µM) in the assay on Aspergillus flavus; 28 µg/mL (≈ 37.9 µM) with Pseudomonas aeruginosa; 30 µg/mL (≈ 40.6 µM) against Bacillus subtilis; 28 µg/mL (≈ 37.9 µM) against Escherichia coli; 26 µg/mL (≈ 35.2 µM) with Lactococcus lactis; 30 µg/mL (≈ 40.6 µM) in the assay with Trichoderma viride.
With `Cc1noc2c1N=C(c1ccc(Cl)cc1)CC(c1cc(Cc3ccc(O)c(C4CC(c5ccc(Cl)cc5)=Nc5c(C)noc5C4)c3)ccc1O)C2` (stereo not given), the IC50 with HEK293 came out at 53.3 µM; in the assay with MDA-MB-231 it was 52.5 µM; with MCF7 it was 30.4 µM. In addition, the MIC in the assay with Aspergillus flavus was 32 µg/mL (≈ 44.6 µM); in the assay on Pseudomonas aeruginosa, 30 µg/mL (≈ 41.8 µM); with Bacillus subtilis it was 28 µg/mL (≈ 39 µM); against Escherichia coli it was 28 µg/mL (≈ 39 µM); in the assay with Lactococcus lactis, 25 µg/mL (≈ 34.8 µM); against Trichoderma viride it was 30 µg/mL (≈ 41.8 µM).
For `Cc1noc2c1N=C(c1ccco1)CC(c1cc(Cc3ccc(O)c(C4CC(c5ccco5)=Nc5c(C)noc5C4)c3)ccc1O)C2` (stereo not given), the values for the IC50 in the assay on HEK293, in the assay on MDA-MB-231 and with MCF7 were 30.2 µM, 10.3 µM and 12.5 µM, respectively. The MIC was 20 µg/mL (≈ 31.8 µM) against Aspergillus flavus; 14 µg/mL (≈ 22.3 µM) in the assay with Pseudomonas aeruginosa; 20 µg/mL (≈ 31.8 µM) against Bacillus subtilis; 16 µg/mL (≈ 25.4 µM) in the assay on Escherichia coli; 22 µg/mL (≈ 35 µM) in the assay on Lactococcus lactis; 16 µg/mL (≈ 25.4 µM) with Trichoderma viride.
Take `Cc1noc2c1N=C(c1ccccc1O)CC(c1cc(Cc3ccc(O)c(C4CC(c5ccccc5O)=Nc5c(C)noc5C4)c3)ccc1O)C2` (stereo not given): the values for the IC50 in the assay with HEK293, in the assay with MDA-MB-231 and with MCF7 were 65.5 µM, 63.4 µM and 44.3 µM, respectively. For the same compound, the MIC worked out at 38 µg/mL (≈ 55.8 µM) in the assay on Aspergillus flavus; 38 µg/mL (≈ 55.8 µM) with Pseudomonas aeruginosa; 38 µg/mL (≈ 55.8 µM) against Bacillus subtilis; 36 µg/mL (≈ 52.9 µM) in the assay with Escherichia coli; 35 µg/mL (≈ 51.4 µM) against Lactococcus lactis; 40 µg/mL (≈ 58.8 µM) against Trichoderma viride.
For the compound `Cc1noc2c1N=C(c1ccc(Br)cc1)CC(c1cc(Cc3ccc(O)c(C4CC(c5ccc(Br)cc5)=Nc5c(C)noc5C4)c3)ccc1O)C2` (stereo not given), the IC50 in the assay with HEK293 turned out to be 54.5 µM; in the assay with MDA-MB-231, 51.2 µM; in the assay with MCF7, 34.2 µM. In addition, the MIC with Aspergillus flavus was 30 µg/mL (≈ 37.2 µM); against Pseudomonas aeruginosa, 30 µg/mL (≈ 37.2 µM); against Bacillus subtilis, 30 µg/mL (≈ 37.2 µM); against Escherichia coli it was 27 µg/mL (≈ 33.5 µM); in the assay on Lactococcus lactis, 25 µg/mL (≈ 31 µM); against Trichoderma viride it was 32 µg/mL (≈ 39.7 µM).
On to `Cc1noc2c1N=C(c1ccccc1)CC(c1cc(Cc3ccc(O)c(C4CC(c5ccccc5)=Nc5c(C)noc5C4)c3)ccc1O)C2` (stereo not given), for which the IC50 was 85.4 µM with HEK293, 82.6 µM with MDA-MB-231 and 80.6 µM in the assay on MCF7. For the same compound, the MIC against Aspergillus flavus was 40 µg/mL (≈ 61.7 µM); against Pseudomonas aeruginosa, 35 µg/mL (≈ 53.9 µM); against Bacillus subtilis, 35 µg/mL (≈ 53.9 µM); with Escherichia coli it was 40 µg/mL (≈ 61.7 µM); against Lactococcus lactis it was 40 µg/mL (≈ 61.7 µM); against Trichoderma viride it was 40 µg/mL (≈ 61.7 µM).
For the compound `CCn1cc(C(=O)O)c(=O)c2ccc(C)nc21` [NALIDIXIC ACID], the MIC came out at 30 µg/mL (≈ 129 µM) with Pseudomonas aeruginosa, 30 µg/mL (≈ 129 µM) with Bacillus subtilis, 28 µg/mL (≈ 121 µM) with Escherichia coli and 25 µg/mL (≈ 108 µM) in the assay on Lactococcus lactis.
In the case of `Cc1ccc(C2=Nc3c(C)noc3CC(c3cc(Cc4ccc(O)c(C5CC(c6ccc(C)cc6)=Nc6c(C)noc6C5)c4)ccc3O)C2)cc1` (stereo not given), the IC50 turned out to be 63.4 µM in the assay on HEK293, 61.1 µM in the assay on MDA-MB-231 and 42.3 µM in the assay with MCF7. Besides, the minimum inhibitory concentration (MIC) is 35 µg/mL (≈ 51.7 µM) against Aspergillus flavus; 40 µg/mL (≈ 59.1 µM) with Pseudomonas aeruginosa; 35 µg/mL (≈ 51.7 µM) in the assay on Bacillus subtilis; 35 µg/mL (≈ 51.7 µM) in the assay on Escherichia coli; 32 µg/mL (≈ 47.3 µM) against Lactococcus lactis; 38 µg/mL (≈ 56.1 µM) in the assay on Trichoderma viride.
Take `COc1ccc(C2=Nc3c(C)noc3CC(c3cc(Cc4ccc(O)c(C5CC(c6ccc(OC)cc6)=Nc6c(C)noc6C5)c4)ccc3O)C2)cc1` (stereo not given): the results for the IC50 in the assay with HEK293, in the assay with MDA-MB-231 and in the assay with MCF7 were 57.4 µM, 58.1 µM and 40.4 µM, respectively. The MIC against Aspergillus flavus came out at 35 µg/mL (≈ 49.4 µM); in the assay with Pseudomonas aeruginosa, 32 µg/mL (≈ 45.1 µM); with Bacillus subtilis it was 35 µg/mL (≈ 49.4 µM); against Escherichia coli, 35 µg/mL (≈ 49.4 µM); in the assay with Lactococcus lactis, 30 µg/mL (≈ 42.3 µM); with Trichoderma viride, 40 µg/mL (≈ 56.4 µM).
